Data reported in publication PMC3220788 (The Journal of steroid biochemistry and molecular biology, 2011).
Read-outs that look alike come from different tables or passages of the source.

How the values were obtained:
ERα [1] = experiment: PI3K activation; type: cell-based; conditions: COS7 ERα-GFP
COS7 cells = experiment: PI3K activation; type: cell-based; conditions: 10 µM, COS7 lacking ERα, ERβ and GPER
How it was run: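 COS7 cells carry no endogenous ERα, ERβ or GPER. They are transfected with PH-mRFP1 alone (¼ the recommended amount, Lipofectamine2000), grown on coverslips and serum-starved 24 h in phenol red-free RPMI. Cells are stimulated with compounds at 10 µM, fixed in 2% PFA, and scored by confocal microscopy for nuclear translocation of the PIP3 reporter.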

ERβ [2] = conditions: high concentrations (≥10 µM); cited from earlier work
ERα or ERβ = conditions: ERα- or ERβ-expressing cells; cited from earlier work
ERα/β = ERα/β (Homo sapiens, UniProt P03372); experiment: ERE-GFP reporter activation/inhibition assay in MCF-7 cells; type: cell-based; conditions: for inhibition of E2-induced ERE response: 1 nM E2
ERα [3] = conditions: cited from earlier work
ERα [4] = type: binding
How it was run: (§1)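 COS7 cells are transiently transfected (Lipofectamine2000) with ERα-GFP or ERβ-GFP and serum-starved 24 h. About 5×10⁴ cells are incubated 20 min with test compound, then an equal volume of 20 nM E2-Alexa633 in saponin permeabilization buffer is added. After 10 min at RT, cells are washed in PBS/2% BSA and read by high-throughput flow cytometry.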

ERβ [5] = type: binding
How it was run: as §1

[6] = system: endogenous purinergic receptors; experiment: Calcium mobilization by ATP in SKBr3 cells; type: cell-based; conditions: 10 µM G36, SKBr3
How it was run: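 SKBr3 cells are loaded with 3 µM indo1-AM and 0.05% pluronic acid in HBSS for 1 h at RT, washed, and assayed at 2×10⁶ cells/mL. Calcium is read ratiometrically (ex 340/em 400/490 nm) at 37°C in a stirred spectrofluorometer. Cells are pretreated with 10 µM test compound, then given 1 µM ATP to engage endogenous purinergic receptors.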

uterine epithelia = experiment: Mouse uterine estrogenicity assay; type: in vivo; conditions: s.c., 18 hr
GPER [7] = target: T1, GPER (Homo sapiens, UniProt Q99527); experiment: Intracellular calcium mobilization in SKBr3 cells; type: cell-based
How it was run: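 SKBr3 cells are loaded with 3 µM indo1-AM and 0.05% pluronic acid in HBSS for 1 h at RT, washed, and assayed at 2×10⁶ cells/mL. Calcium is read ratiometrically (ex 340 nm, em 400/490 nm) at 37°C with stirring. […] Responses are normalized to agonist plus DMSO vehicle, and IC50 is taken from the dose-response curve.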

GPER [8] = target: T1, GPER; experiment: ERK activation; type: cell-based
GPER [9] = target: T1, GPER; experiment: PI3K activation; type: cell-based; conditions: COS7 GPER-GFP, 1 µM G36 preincubated 20 min
How it was run: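 COS7 cells are cotransfected (Lipofectamine2000) with GPER-GFP and PH-mRFP1, the latter at ¼ the recommended amount. […] Cells are fixed in 2% PFA and imaged by confocal microscopy for PH-mRFP1 nuclear translocation as the PI3K read-out.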

[10] = entire range of concentrations tested

ERα/β, sequence (P03372 whole entry): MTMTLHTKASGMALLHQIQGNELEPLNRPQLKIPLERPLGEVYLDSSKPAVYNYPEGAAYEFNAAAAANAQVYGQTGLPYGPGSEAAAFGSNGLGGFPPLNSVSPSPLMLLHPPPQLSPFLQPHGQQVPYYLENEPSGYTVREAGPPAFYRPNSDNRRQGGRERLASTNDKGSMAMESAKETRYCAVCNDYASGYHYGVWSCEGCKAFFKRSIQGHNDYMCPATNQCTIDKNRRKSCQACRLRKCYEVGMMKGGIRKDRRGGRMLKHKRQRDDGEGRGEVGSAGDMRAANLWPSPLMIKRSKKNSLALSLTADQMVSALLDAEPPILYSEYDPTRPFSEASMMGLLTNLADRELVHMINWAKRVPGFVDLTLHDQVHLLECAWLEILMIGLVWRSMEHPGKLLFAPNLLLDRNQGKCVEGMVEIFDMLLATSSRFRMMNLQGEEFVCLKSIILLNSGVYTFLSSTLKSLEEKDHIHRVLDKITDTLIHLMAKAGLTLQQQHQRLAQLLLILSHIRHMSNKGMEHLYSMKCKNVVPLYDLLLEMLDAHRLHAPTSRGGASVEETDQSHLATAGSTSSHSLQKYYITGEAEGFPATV
T1 sequence (Q99527 whole entry, species assumed): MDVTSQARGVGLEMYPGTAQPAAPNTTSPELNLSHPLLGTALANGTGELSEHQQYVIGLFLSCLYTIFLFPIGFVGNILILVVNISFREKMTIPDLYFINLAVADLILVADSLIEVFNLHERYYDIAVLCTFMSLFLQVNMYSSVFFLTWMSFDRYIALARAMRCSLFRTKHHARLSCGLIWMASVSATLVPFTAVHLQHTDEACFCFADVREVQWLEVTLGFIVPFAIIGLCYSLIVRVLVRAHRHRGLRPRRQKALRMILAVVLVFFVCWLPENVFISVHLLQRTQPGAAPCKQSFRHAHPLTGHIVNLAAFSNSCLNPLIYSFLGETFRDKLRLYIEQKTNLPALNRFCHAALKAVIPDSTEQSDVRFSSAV

Structure (SMILES): C[C@]12CC[C@@H]3c4ccc(O)cc4CC[C@H]3[C@@H]1CC[C@@H]2O [E2, 17β-estradiol, reference compound]
- activation of PI3K (nuclear translocation of PH-RFP) (ERα [1]): activate PI3K
- activation of PI3K (nuclear translocation of PH-RFP) (COS7 cells): no activation of PI3K

Structure (SMILES): Brc1cc2c(cc1[C@@H]1Nc3ccccc3[C@@H]3C=CC[C@@H]31)OCO2 [G15]
- binding to ERβ (ERβ [2]): weak binding
- rapid signaling events via MAPK or PI3K pathways (ERα or ERβ): does not mediate rapid signaling events
- inhibition of E2-induced ERE response (ERα/β; 1 µM compound): no significant effect
- ERE reporter activity compared to maximal E2 response (ERα/β; 1 µM, Fig. 5): ~ 15%
- inhibition of E2-induced ERE response (ERα/β; 10 µM compound): ~ 30%
- inhibitory effects on estrogen-induced transcription (ERα/β; E2 at 10 nM (data not shown)): absent
- ERE activation (ERα/β; concentrations 1–10 µM, Fig. 2): 15–20%
- activation of the ERE reporter (of E2 response) (ERα/β; high doses (≥1 µM), 24 h, MCF-7 ERE-GFP): ≤ 20%
- binding to ERα (ERα [3]; high concentrations (≥10 µM)): weak binding
- binding to ERα (competition of E2-Alexa633) (ERα [4]; highest concentration, 10 µM): weak but significant binding
- binding to ERβ (competition of E2-Alexa633) (ERβ [5]; highest concentration, 10 µM): weak but significant binding

Structure (SMILES): CC(C)c1ccc2c(c1)C1C=CCC1C(c1cc3c(cc1Br)OCO3)N2 (stereo not drawn) [G36, 4-(6-Bromo-benzo[1,3]dioxol-5-yl)-8-isopropyl-3a,4,5,9b-tetrahydro-3H-cyclopenta[c]quinoline]
- inhibition of calcium mobilization by 1 µM ATP [6]: no inhibition
- inhibition at 10 µM (ERα/β; MCF7, read-out: inhibition of E2-induced ERE response): < 5%
- ERE response elicited (ERα/β; concentrations up to 1 µM): no significant ERE response
- antagonism of E2-mediated ERE response (ERα/β; concentrations up to 10 µM): no ability to antagonize
- inhibition of E2-mediated PI3K activation (ERα [1]; 1 µM G36 preincubated 20 min): did not inhibit
- effect on proliferation compared to E2 treatment (uterine epithelia; G36 50 ug/kg with E2 10 ug/kg): significant decrease in proliferation
- effect on proliferative response to G-1 (uterine epithelia; G36 50 ug/kg with G-1 10 ug/kg): completely abrogated
- uterine epithelial proliferation (Ki-67 positivity), compound alone (uterine epithelia; ovariectomized C57Bl6 mice, E2 10 ug/kg, G-1 10 ug/kg, G36 50 ug/kg): no effect
- effect on basal calcium level in cells (GPER [7]; 10 µM G36 alone, SKBr3): did not alter
- IC50 (GPER [7]; IC50, inhibition of E2-mediated calcium mobilization, SKBr3, E2 200 nM): 112 nM
- IC50 (GPER [7]; IC50, inhibition of G-1-mediated calcium mobilization, SKBr3, G-1 200 nM): 165 nM
- binding to ERα (competition of E2-Alexa633) (ERα [4]; [10]): lacking detectable binding activity
- effect on E2-induced ERK activation (GPER [8]; SKBr3, E2 10 nM, 1 µM antagonist pre-incubated 15 min): significant decrease
- effect on EGF-induced ERK activation (GPER [8]; SKBr3, EGF 10 ng/mL, 1 µM antagonist): unchanged
- effect on G-1-induced ERK activation (GPER [8]; SKBr3, G-1 10 nM, 1 µM antagonist pre-incubated 15 min): significant decrease
- binding to ERβ (competition of E2-Alexa633) (ERβ [5]; [10]): lacking detectable binding activity
- inhibition of E2-induced PI3K activation (GPER [9]): effectively inhibited
- activation of PI3K (nuclear translocation of PH-RFP) (COS7 cells): no activation of PI3K

Structure (SMILES): CC(=O)c1ccc2c(c1)C1C=CCC1C(c1cc3c(cc1Br)OCO3)N2 (stereo not drawn) [G-1]
- ER binding competition (ERα [3]; 10 µM): unable to detect significant competition
- activation of PI3K (nuclear translocation of PH-RFP) (COS7 cells): no activation of PI3K
